Results: ChEMBL document CHEMBL1122973, “Synthesis and platelet aggregation inhibitory activity of 4,5-bis(substituted)-1,2,3-thiadiazoles” (J Med Chem, 1985)
≈ marks a conversion by molar mass, not a printed value.

What was measured:
Format in all cases: functional
Homo sapiens [1] = organism: Homo sapiens; test: Percent inhibition of collagen-induced Platelet aggregation in human platelet-rich plasma (PRP) at a concentration of 0.032 ug/mL
Homo sapiens [2] = organism: Homo sapiens; test: Percent inhibition of collagen-induced Platelet aggregation in human platelet-rich plasma (PRP) at a concentration of 0.01 ug/mL
Homo sapiens [3] = organism: Homo sapiens; test: In vitro inhibition of collagen-induced platelet aggregation in human platelet-rich plasma (PRP)
Outline: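 Citrated human blood spun at 200g, 10 min, 10 °C to give PRP. A further spin at 2000g, 10 min, 10 °C gave PPP, used to adjust the platelet count to 3×10^5/mm³. Collagen triggered aggregation. Approximate IC50 was read from 1/2 log steps of drug concentration. Flurbiprofen served as internal standard for day-to-day variation in platelet sensitivity.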

Homo sapiens [4] = organism: Homo sapiens; test: Percent inhibition of collagen-induced Platelet aggregation in human platelet-rich plasma (PRP) at a concentration of 0.001 ug/mL
Homo sapiens [5] = organism: Homo sapiens; test: Potency relative to flurbiprofen in inhibiting collagen-induced platelet aggregation in human platelet-rich plasma (PRP)
Outline: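 Ratio of activity to flurbiprofen, the internal standard run alongside each day. The IC50 was approximate, from 1/2 log concentration intervals, for collagen-induced aggregation in human PRP. PRP came from citrated blood (200g, 10 min, 10 °C), with platelets adjusted to 3×10^5/mm³ using autologous PPP (2000g, 10 min, 10 °C).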

| Structure (SMILES) | IC50 (Homo sapiens [3]) [µg/mL] | inhibition at 0.032 µg/mL (Homo sapiens [1]) [%] | inhibition at 0.01 µg/mL (Homo sapiens [2]) [%] | inhibition at 0.001 µg/mL (Homo sapiens [4]) [%] | Relative potency (Homo sapiens [5]) |
| --- | --- | --- | --- | --- | --- |
| CCNc1ccc(-c2nnsc2-c2ccc(NCC)cc2)cc1 | 3.2 (≈ 9.86 µM) |  |  |  | 0.03 |
| c1ccc(-c2nnsc2-c2ccc3c(c2)OCO3)cc1 | 3.2 (≈ 11.3 µM) |  |  |  | 0.03 |
| c1ccc(-c2cnns2)cc1 | 3.2 (≈ 19.7 µM) |  |  |  | 0.03 |
| COc1ccc(-c2csnn2)cc1 | 3.2 (≈ 16.6 µM) |  |  |  | 0.03 |
| c1ccc(-c2nnsc2-c2ccccc2)cc1 | 3.2 (≈ 13.4 µM) |  |  |  | 0.03 |
| c1ccc(-c2csnn2)cc1 | 3.2 (≈ 19.7 µM) |  |  |  | 0.03 |
| c1csc(-c2nnsc2-c2cccs2)c1 | 3.2 (≈ 12.8 µM) |  |  |  | 0.03 |
| CC(=O)Oc1ccccc1C(=O)O [ASPIRIN] |  |  |  |  | 0.01 |

Second part, led by results:

| IC50 (Homo sapiens [3]) [µg/mL] | Structure (SMILES) | inhibition at 0.032 µg/mL (Homo sapiens [1]) [%] | inhibition at 0.01 µg/mL (Homo sapiens [2]) [%] | inhibition at 0.001 µg/mL (Homo sapiens [4]) [%] | Relative potency (Homo sapiens [5]) |
| --- | --- | --- | --- | --- | --- |
| 0.003 (≈ 0.0112 µM) | COc1ccc(-c2snnc2-c2ccccc2)cc1 | 50 | 56.8 | 32.4 | 31.3 |
| 0.032 (≈ 0.102 µM) | COc1ccc(-c2snnc2-c2ccc(SC)cc2)cc1 |  |  |  | 3.1 |
| 0.032 (≈ 0.124 µM) | COc1ccc(-c2snnc2-c2ccco2)cc1 |  |  |  | 3.1 |
| 0.01 (≈ 0.0373 µM) | COc1ccc(-c2nnsc2-c2ccccc2)cc1 |  |  |  | 10 |
| 0.001 (≈ 0.00335 µM) | COc1ccc(-c2nnsc2-c2ccc(OC)cc2)cc1 | 55.4 | 90 | 32.4 | 100 |
| 0.032 (≈ 0.0974 µM) | COc1ccc(-c2snnc2-c2ccc(OC)cc2OC)cc1 |  |  |  | 3.1 |
| 1 (≈ 3.64 µM) | COc1ccc(-c2nnsc2-c2cccs2)cc1 |  |  |  | 0.1 |
| 3.2 (≈ 11.8 µM) | Oc1ccc(-c2nnsc2-c2ccc(O)cc2)cc1 |  |  |  | 0.03 |
| 0.01 (≈ 0.0308 µM) | CN(C)c1ccc(-c2nnsc2-c2ccc(N(C)C)cc2)cc1 |  |  |  | 10 |
| 3.2 | Cl.Cl.Nc1ccc(-c2nnsc2-c2ccc(N)cc2)cc1 |  |  |  | 0.03 |
